# Activity calls are given as the source filed them.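 The calls were made as follows, unless noted: active = fluorescence slope higher than the sample average by over 3 SD (cut at about -0.22 in these data, passing the limit was not always enough); inactive = the rest.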
# Experiments:
# [1] = inhibitors of TNFa-induced NFkB p65 translocation, primary screen, imaging, HUVEC, MLSMR starter and 10KST1 sets (AID 438;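 active = inhibition above 20% together with a positive visual image hit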;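 also: compound added about 3h40 before a 20 min TNFalpha stimulation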;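 as to inhibition: signal is the nuclear over cytoplasmic p65 intensity ratio per well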); conditions: HUVEC TNFa-induced p65 nuclear translocation; cell count: measured here: nuclei count (cytotoxicity indicator), at 2.08 µM; inhibition: at 2 µM, stronger effect = higher value, 0% TNFa-plus-vehicle, 100% no-TNFa wells
# [2] = inhibitors of mutant huntingtin aggregation, primary screen, imaging, exon1htt(103Q)mCFP cells, high-content imaging (AID 483;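 active = visual image review flags a hit and inhibition of aggregation exceeds 20%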;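 also: compound exposure lasted 3 days before fixation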;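 as to nuclei count: percent of the per-plate median nuclei count of sample wells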); conditions: exon1htt(103Q)mCFP cell line, aggregate imaging, at 2 µM; inhibition of aggregation: stronger effect = higher value; nuclei count: measured here: cell count, toxicity
# [3] = inhibitors of E-selectin induction by TNFa, primary screen, imaging, HUVEC, immunofluorescence, MLSMR starter and 10KST1 sets (AID 487;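 active = visually confirmed hit in the image check and inhibition above 20%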;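 as to inhibition: signal is fraction of cell area covered by stained E-selectin grains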;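 as to nuclei count: 100% = median nuclei count of all wells on the same plate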); conditions: HUVEC TNFalpha-induced E-selectin immunofluorescence imaging, at 2 µM; inhibition: stronger effect = higher value; nuclei count: measured here: cell number, toxicity
# [4] = target: Voltage-gated potassium channel subunit beta-2 (Rattus norvegicus) (UniProt P62483); assay: KvBeta enzyme negative modulators, primary screen, biochemical, NADPH fluorescence (AID 622); conditions: recombinant KvBeta, 4-cyanobenzaldehyde reduction, at 10 µM, stronger effect = higher value;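 also: slope of raw intensity against log time taken from 70 to 1610 s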
# Chain of Voltage-gated potassium channel subunit beta-2 (Rattus norvegicus) (P62483 whole entry, looked up): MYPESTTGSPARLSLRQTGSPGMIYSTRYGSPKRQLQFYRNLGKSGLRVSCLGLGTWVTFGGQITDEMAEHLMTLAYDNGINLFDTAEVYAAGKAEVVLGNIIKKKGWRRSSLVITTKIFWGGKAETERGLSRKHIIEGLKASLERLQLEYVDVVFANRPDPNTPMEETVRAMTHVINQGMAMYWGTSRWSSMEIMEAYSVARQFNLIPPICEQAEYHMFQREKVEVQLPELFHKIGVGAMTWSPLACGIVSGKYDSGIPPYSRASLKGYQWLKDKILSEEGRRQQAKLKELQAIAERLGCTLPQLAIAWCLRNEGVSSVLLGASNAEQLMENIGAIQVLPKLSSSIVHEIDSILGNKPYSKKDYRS
# [5] = target: Voltage-gated potassium channel subunit beta-2 (Rattus norvegicus) (UniProt P62483); assay: KvBeta positive modulators, primary screen, biochemical, NADPH fluorescence (AID 623;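 active = NADPH fluorescence slope more negative than the mean of all samples by about 3 SD, 99.7% confidence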;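 also: fluorescence intensity change per second fitted from 20 to 320 s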); conditions: Recombinant KvBeta, NADPH fluorescence decrease slope, 10 min; at 10 µM; stronger effect = lower value
# [6] = target: Muscarinic acetylcholine receptor M4 (Homo sapiens) (UniProt P08173); assay: compounds altering M4/GIRK thallium flux, either direction, primary screen, M4 allosteric agonist project, cell-based, HEK293 M4/GIRK, BTC-AM (AID 625;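 active = fluorescence slope after compound addition differing from the mean of all tested samples at 99.7% confidence, mostly higher but some lower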;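 also: thallium influx through GIRK channels coupled to M4 in HEK293 cells with BTC-AM dye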); conditions: at 10 µM, actives lie on both sides
# Chain of Muscarinic acetylcholine receptor M4 (Homo sapiens) (P08173 whole entry, looked up): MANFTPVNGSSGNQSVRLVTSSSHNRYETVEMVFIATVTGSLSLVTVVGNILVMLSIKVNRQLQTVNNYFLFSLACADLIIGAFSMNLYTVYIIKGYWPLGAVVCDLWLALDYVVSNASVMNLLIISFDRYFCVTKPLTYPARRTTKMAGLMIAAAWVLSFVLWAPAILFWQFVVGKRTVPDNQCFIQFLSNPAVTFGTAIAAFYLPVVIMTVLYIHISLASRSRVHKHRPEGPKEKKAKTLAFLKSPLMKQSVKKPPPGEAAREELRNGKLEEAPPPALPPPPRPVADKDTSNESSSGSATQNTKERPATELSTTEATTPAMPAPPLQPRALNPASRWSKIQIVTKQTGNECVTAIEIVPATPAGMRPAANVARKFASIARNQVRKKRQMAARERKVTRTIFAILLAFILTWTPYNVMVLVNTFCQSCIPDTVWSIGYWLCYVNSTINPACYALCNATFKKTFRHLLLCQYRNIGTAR
# Summary of the method: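 Assay system: HEK293 cells with M4 receptor and GIRK channels / Controls: carbachol and DMSO controls / Schedule: 1 h dye loading, 2 min kinetic read / Technique: kinetic fluorescence with BTC-AM dye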
# [7] = inhibitors of Sendai virus-induced IRF3 signaling, primary screen, TLR/RLR signaling modifier project, cell-based, Sendai virus stimulus, luciferase, 10K MLSCN set (AID 602276;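 active = inhibition at or above 50% at 10 µM; inactive = inhibition below 50%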;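 also: firefly luciferase from ISG56 promoter only with Renilla not read in this screen; 0% = Sendai virus plus DMSO and 100% = medium plus DMSO without virus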); conditions: HEK293 RL24 IRF3 luciferase reporter, at 10 µM, stronger effect = higher value
# [8] = inhibitors of poly I:C-induced TLR3 signaling, primary screen, cell-based, poly I:C stimulus, luciferase, 10K MLSCN set (AID 602277;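 active = inhibition of the reporter signal at or above 50%; inactive = inhibition below 50%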); conditions: HEK293-TLR3 RL24 IRF3 luciferase reporter, at 10 µM, stronger effect = higher value
Structure (SMILES),cell count [1],inhibition [1],inhibition of aggregation [2],nuclei count [2],inhibition [3],nuclei count [3],fluorescence slope [4],NADPH fluorescence slope [5],fluorescence slope [6],inhibition [7],inhibition [8]
Cc1ccc(OC(=O)NC2CCS(=O)(=O)C2)cc1C (centres undefined),395,-0.3% (inactive),-6.1% (inactive),98.6%,-107% (inactive),116%,-0.617 (inactive),-2.5e-07 (inactive),0.00398 (inactive),12.7% (inactive),17.3% (inactive)
CC1CCCC(NC(=O)CSc2ncccc2C(=O)O)C1C (centres undefined),660,-10% (inactive),7.4% (inactive),117%,-55.4% (inactive),112%,-0.566 (inactive),-8.3e-06 (inactive),0.00597 (inactive),13.9% (inactive),24.3% (inactive)
CCC(=O)N1CCc2cc(Br)cc(S(=O)(=O)N3CCCCCC3)c21,434,-3.9% (inactive),34.8% (inactive),65.9%,13.2% (inactive),99.9%,-0.54 (inactive),-5.4e-06 (inactive),0.00616 (inactive),7.37% (inactive),12.3% (inactive)
N#CC1=C(SCc2ccccc2)NC(=O)C(C#N)C12CCCC2 (centres undefined),413,4% (inactive),-2.9% (inactive),116%,-9.1% (inactive),86.6%,-0.426 (inactive),2e-05 (inactive),0.00517 (inactive),2.21% (inactive),-12.9% (inactive)
Cc1nc2c3cnn(-c4ccccc4)c3ncn2n1,470,1.7% (inactive),-9.9% (inactive),105%,-62.2% (inactive),108%,-0.406 (inactive),8.7e-05 (inactive),0.00848 (inactive),-1.03% (inactive),-18.2% (inactive)
COc1ccc(OCCCC(=O)Nc2ccc3c(c2)OCCO3)cc1,467,10.1% (inactive),-6.5% (inactive),104%,-237% (inactive),140%,-0.299 (inactive),-2.2e-05 (inactive),0.00647 (inactive),-5.01% (inactive),-17.3% (inactive)
CCN(C(=O)c1c(-c2ccccc2)noc1C)c1ccccc1,600,1% (inactive),1.1% (inactive),106%,-39.7% (inactive),95.6%,-0.534 (inactive),-1.1e-05 (inactive),0.00432 (inactive),22.5% (inactive),22.7% (inactive)
Cc1c(C(=O)O)sc2nc3n(c(=O)c12)CCC(C)CC3 (centres undefined),621,-10.5% (inactive),-7.7% (inactive),113%,-29.1% (inactive),110%,-0.442 (inactive),6.7e-05 (inactive),0.00587 (inactive),6.81% (inactive),11.1% (inactive)
O=C(OCC#CCSc1nc2ccccc2o1)c1ccco1,541,6.7% (inactive),-4.7% (inactive),111%,-7.3% (inactive),116%,-0.405 (inactive),1.4e-05 (inactive),0.00568 (inactive),-2.28% (inactive),-8.72% (inactive)
COC(=O)C(F)(F)Sc1c(C)[nH]c2ccccc12,699,-2.1% (inactive),13.7% (inactive),94.7%,41.7% (inactive),108%,-0.444 (inactive),-1.5e-05 (inactive),0.00468 (inactive),25.1% (inactive),27% (inactive)
CCc1cc(C)cc(OCCNC(=O)c2ncn[nH]2)c1,473,3% (inactive),3.2% (inactive),93.5%,31.1% (inactive),88.4%,-0.592 (inactive),-1.9e-06 (inactive),0.00585 (inactive),12% (inactive),18.1% (inactive)
O=C(N1CCOCC1)N1CCC(NC(=O)C23CC4CC(CC(C4)C2)C3)CC1,363,9.1% (inactive),-0.3% (inactive),99%,-15.5% (inactive),81.8%,-0.55 (inactive),-4e-05 (inactive),0.00404 (inactive),15.6% (inactive),21.8% (inactive)
Cc1ccc(C(=O)OCC(=O)c2ccc(Cl)s2)s1,654,-24.7% (inactive),10.6% (inactive),86%,-13.1% (inactive),121%,-0.454 (inactive),0.000104 (inactive),0.00572 (inactive),-26% (inactive),-58% (inactive)
O=C(Nc1ccc(Cl)cc1)N1CCSCC1,358,6.3% (inactive),-8.3% (inactive),104%,37.4% (inactive),84.1%,-0.494 (inactive),-3e-05 (inactive),0.00504 (inactive),-2.29% (inactive),-14.3% (inactive)
COc1cc(-c2nc(S(=O)(=O)c3ccccc3)c(N3CCOCC3)o2)cc(OC)c1OC,439,6% (inactive),-5.3% (inactive),108%,-286% (inactive),126%,-0.471 (inactive),-0.000303 (inactive),0.0029 (inactive),14.4% (inactive),15.3% (inactive)
CCn1c(SC)nc2c(c1=O)SC(C)C2 (centres undefined),570,-4.9% (inactive),-5% (inactive),112%,-20.6% (inactive),118%,-0.432 (inactive),-8.5e-05 (inactive),0.00648 (inactive),6.41% (inactive),15.1% (inactive)
O=C(O)c1oc2ccccc2c1-n1cccc1,436,13.8% (inactive),10.7% (inactive),110%,-0.2% (inactive),112%,-0.531 (inactive),-1.3e-05 (inactive),0.00514 (inactive),10.5% (inactive),26% (inactive)
COc1cccc(-n2nnnc2SCC(=O)NCc2ccco2)c1,423,-3.3% (inactive),-7.7% (inactive),94%,-44.9% (inactive),128%,-0.548 (inactive),-2.6e-05 (inactive),0.00522 (inactive),19.3% (inactive),21.4% (inactive)
CN(C)C(CNc1nnnn1-c1ccccc1)c1ccco1 (centres undefined),632,-7.3% (inactive),-11.4% (inactive),96%,-23.9% (inactive),116%,-0.584 (inactive),4.2e-06 (inactive),0.00677 (inactive),8.59% (inactive),19.2% (inactive)
Cc1ccc(S(=O)(=O)N2CCOCC2)cc1C(=O)Nc1ccccn1,542,-49% (inactive),-23.1% (inactive),106%,-75.1% (inactive),111%,-0.346 (inactive),-3.9e-05 (inactive),0.00587 (inactive),7.52% (inactive),12% (inactive)
CSc1nc2c(ccc3ccccc32)o1,572,4.2% (inactive),-4.8% (inactive),104%,-70.5% (inactive),102%,-0.566 (inactive),-1.5e-05 (inactive),0.00656 (inactive),-5.19% (inactive),-21.2% (inactive)
O=C(c1cn(-c2ccccc2)nc1-c1cccs1)N1CCN(c2ccccn2)CC1,465,-10.8% (inactive),11.5% (inactive),84.1%,-83% (inactive),150%,-0.421 (inactive),4e-05 (inactive),0.00586 (inactive),6.18% (inactive),-18.9% (inactive)
NC1=NC(c2ccc(Cl)cc2)n2c(nc3ccccc32)N1 (centres undefined),780,3.5% (inactive),-8.4% (inactive),125%,-15.2% (inactive),113%,-0.584 (inactive),1.3e-05 (inactive),0.00539 (inactive),16.5% (inactive),18.6% (inactive)
CC(=O)Nc1ccc(OC(=O)c2cccnc2)cc1,367,0.3% (inactive),-13.8% (inactive),103%,-194% (inactive),112%,-0.318 (inactive),-4.9e-05 (inactive),0.00601 (inactive),-10.8% (inactive),-12.7% (inactive)
O=C(OCC(=O)N1CCCC1)c1cncc(Br)c1,682,16.5% (inactive),23.5% (inactive),83%,35.3% (inactive),102%,-0.207 (inactive),-2.4e-05 (inactive),0.00528 (inactive),11.4% (inactive),0.097% (inactive)
CCCC(=O)Nc1ccc(NC(=O)C2CC2)cn1,471,-17.9% (inactive),-28.9% (inactive),99.8%,-79.6% (inactive),112%,-0.527 (inactive),1.9e-05 (inactive),0.00449 (inactive),14.1% (inactive),-13.6% (inactive)
Cc1cc(/C=N/n2cnnc2)c(C)n1-c1ccc(Cl)cc1Cl,485,7.6% (inactive),-10.2% (inactive),94.2%,-275% (inactive),135%,-0.294 (inactive),-3e-05 (inactive),0.00517 (inactive),17.2% (inactive),16.7% (inactive)
[O-][n+]1c2c(nn1-c1ccccc1Cl)-c1nonc1CC2,593,-26.9% (inactive),-16.7% (inactive),112%,-1.8% (inactive),95%,-0.351 (inactive),-7.7e-05 (inactive),0.00719 (inactive),12% (inactive),5.67% (inactive)
COc1cc(OC)cc(-n2nnnc2SCC(=O)N2CCCC2)c1,740,-7.3% (inactive),18.3% (inactive),94.2%,12% (inactive),103%,-0.622 (inactive),1.7e-05 (inactive),0.0053 (inactive),15.1% (inactive),23.1% (inactive)

# Source: PubChem BioAssay
